{"source": "ChEMBL document CHEMBL1140400", "about": "“Synthesis and anthelmintic properties of arylquinolines with activity against drug-resistant nematodes” (2005)", "data": [{"tested_on": "Haemonchus contortus", "assay": "Lethal dose against Haemonchus contortus Lawes ( levamisole and benzimidazole resistant) using NemaTox assay", "assay_type": "functional", "summary_of_the_method": "(§1)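 Larval development assay in agar matrix: 80–100 nematode eggs per well with compound at twofold serial dilutions from 100 μg/mL downward; wells supplemented with nutrient medium, incubated at 26 °C until control larvae reached the L3 stage. Day 5 qualitative larval assessment; LD99 taken as lowest concentration inhibiting development in 99% of larvae present.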", "units": {"LD99": "µg/mL"}, "values": [{"smiles": "COc1cc(OC)c2cc(Cl)ccc2n1", "LD99": 8.8}, {"smiles": "COc1cc(OC)c2cccc(-c3ccccc3)c2n1", "LD99": 6.3}, {"smiles": "COc1ccc(-c2cccc3c(OC)cc(OC)nc23)cc1", "LD99": 3.1}, {"smiles": "COc1ccc(-c2ccc3nc(OC)cc(OC)c3c2)cc1", "LD99": 1.6}, {"smiles": "COc1cc(OC)c2cc(-c3ccccc3)ccc2n1", "LD99": 3.1}, {"smiles": "c1ccc([C@H]2CN3CCSC3=N2)cc1", "note": "[LEVAMISOLE]", "LD99": ">100"}, {"smiles": "c1ccc2[nH]c(-c3cscn3)nc2c1", "note": "[THIABENDAZOLE]", "LD99": 5}]}, {"tested_on": "Trichostrongylus colubriformis", "assay": "Lethal dose against Trichostrongylus colubriformis using NemaTox assay", "assay_type": "functional", "summary_of_the_method": "as §1", "units": {"LD99": "µg/mL"}, "values": [{"smiles": "COc1cc(OC)c2cc(Cl)ccc2n1", "LD99": 25}, {"smiles": "COc1cc(OC)c2cccc(-c3ccccc3)c2n1", "LD99": 50}, {"smiles": "COc1ccc(-c2cccc3c(OC)cc(OC)nc23)cc1", "LD99": 6.3}, {"smiles": "COc1ccc(-c2ccc3nc(OC)cc(OC)c3c2)cc1", "LD99": 3.1}, {"smiles": "COc1cc(OC)c2cc(-c3ccccc3)ccc2n1", "LD99": 6.3}]}, {"tested_on": "Haemonchus contortus", "assay": "Lethal dose against Haemonchus contortus VSRG (benzimidazole resistant) using NemaTox assay", "assay_type": "functional", "summary_of_the_method": "as §1", "units": {"LD99": "µg/mL"}, "values": [{"smiles": "COc1cc(OC)c2cc(Cl)ccc2n1", "LD99": 13}, {"smiles": "COc1cc(OC)c2cccc(-c3ccccc3)c2n1", "LD99": 4.4}, {"smiles": "COc1ccc(-c2cccc3c(OC)cc(OC)nc23)cc1", "LD99": 6.3}, {"smiles": "COc1ccc(-c2ccc3nc(OC)cc(OC)c3c2)cc1", "LD99": 2.2}, {"smiles": "COc1cc(OC)c2cc(-c3ccccc3)ccc2n1", "LD99": 3.1}, {"smiles": "c1ccc([C@H]2CN3CCSC3=N2)cc1", "note": "[LEVAMISOLE]", "LD99": 1.6}, {"smiles": "c1ccc2[nH]c(-c3cscn3)nc2c1", "note": "[THIABENDAZOLE]", "LD99": 5}]}, {"tested_on": "Haemonchus contortus", "assay": "Lethal dose against Haemonchus contortus using NemaTox assay", "assay_type": "functional", "summary_of_the_method": "as §1", "units": {"LD99": "µg/mL"}, "values": [{"smiles": "COc1cc(Cl)nc2ccccc12", "LD99": 25}, {"smiles": "COc1cc(OC)c2cc(Cl)ccc2n1", "LD99": 12.5}, {"smiles": "COc1nc2ccccc2c(OC)c1-c1ccccc1", "LD99": 25}, {"smiles": "COc1cc(OC)c2c(C)cc(C)cc2n1", "LD99": 25}, {"smiles": "COc1cc(OC)c2cccc(-c3ccccc3)c2n1", "LD99": 12.5}, {"smiles": "COc1ccc(-c2cccc3c(OC)cc(OC)nc23)cc1", "LD99": 12.5}, {"smiles": "COc1ccc(-c2ccc3nc(OC)cc(OC)c3c2)cc1", "LD99": 3.1}, {"smiles": "COc1cc(OC)c2cc(-c3ccccc3)ccc2n1", "LD99": 3.1}]}, {"tested_on": "Teladorsagia circumcincta", "assay": "Lethal dose against Ostertagia circumcincta using NemaTox assay", "assay_type": "functional", "summary_of_the_method": "as §1", "units": {"LD99": "µg/mL"}, "values": [{"smiles": "COc1cc(OC)c2cc(Cl)ccc2n1", "LD99": 13}, {"smiles": "COc1cc(OC)c2cccc(-c3ccccc3)c2n1", "LD99": 6.3}, {"smiles": "COc1ccc(-c2cccc3c(OC)cc(OC)nc23)cc1", "LD99": 3.1}, {"smiles": "COc1ccc(-c2ccc3nc(OC)cc(OC)c3c2)cc1", "LD99": 3.1}, {"smiles": "COc1cc(OC)c2cc(-c3ccccc3)ccc2n1", "LD99": 3.1}]}, {"tested_on": "Haemonchus contortus", "assay": "Lethal dose against Haemonchus contortus (susceptible) using NemaTox assay", "assay_type": "functional", "summary_of_the_method": "as §1", "units": {"LD99": "µg/mL"}, "values": [{"smiles": "COc1cc(OC)c2cc(Cl)ccc2n1", "LD99": 13}, {"smiles": "COc1cc(OC)c2cccc(-c3ccccc3)c2n1", "LD99": 6.3}, {"smiles": "COc1ccc(-c2cccc3c(OC)cc(OC)nc23)cc1", "LD99": 6.3}, {"smiles": "COc1ccc(-c2ccc3nc(OC)cc(OC)c3c2)cc1", "LD99": 3.1}, {"smiles": "COc1cc(OC)c2cc(-c3ccccc3)ccc2n1", "LD99": 3.1}, {"smiles": "c1ccc([C@H]2CN3CCSC3=N2)cc1", "note": "[LEVAMISOLE]", "LD99": 1.6}, {"smiles": "c1ccc2[nH]c(-c3cscn3)nc2c1", "note": "[THIABENDAZOLE]", "LD99": 0.16}]}, {"tested_on": "Haemonchus contortus", "assay": "Lethal dose against Haemonchus contortus CAVR (ivermectin resistant) using NemaTox assay", "assay_type": "functional", "summary_of_the_method": "as §1", "units": {"LD99": "µg/mL"}, "values": [{"smiles": "COc1cc(OC)c2cc(Cl)ccc2n1", "LD99": 6.3}, {"smiles": "COc1cc(OC)c2cccc(-c3ccccc3)c2n1", "LD99": 3.1}, {"smiles": "COc1ccc(-c2cccc3c(OC)cc(OC)nc23)cc1", "LD99": 3.1}, {"smiles": "COc1ccc(-c2ccc3nc(OC)cc(OC)c3c2)cc1", "LD99": 1.6}, {"smiles": "COc1cc(OC)c2cc(-c3ccccc3)ccc2n1", "LD99": 3.1}, {"smiles": "c1ccc([C@H]2CN3CCSC3=N2)cc1", "note": "[LEVAMISOLE]", "LD99": 0.78}, {"smiles": "c1ccc2[nH]c(-c3cscn3)nc2c1", "note": "[THIABENDAZOLE]", "LD99": 0.16}]}]}
